≈ marks a conversion by molar mass, not a printed value.
What was measured:
Candida albicans [1] = assay: Binding affinity to Candida albicans CYP56 assessed as dissociation constant for enzyme-substrate complex by spectrophotometry
Outline: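 His-tagged CYP56 expressed in E. coli BL21(DE3) and Ni2+-NTA purified; 2 μM enzyme in 0.1 M potassium phosphate (pH 7.4) with 20% glycerol. N-formyl tyrosine titrated from 26 to 253 μM, with spectra read at 320–470 nm until saturation. ΔA390-412 fitted to the Hill equation by nonlinear regression. A Hill plot gave ks (enzyme–substrate dissociation constant) and Hill number.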

Candida albicans [2] = assay: Antimicrobial activity against wild type Candida albicans SC5314 by Etest method; type: functional
Candida albicans [3] = assay: Antimicrobial activity against Candida albicans YNM12 harboring cyp56delta::FRT/cyp56::FRT/RP10-CYP56 mutant gene by Etest method; type: functional
[4] = Binding affinity to Candida albicans CYP56 by spectrophotometry
Outline: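 His-tagged C. albicans CYP56 was expressed in E. coli BL21(DE3) and purified on Ni2+-NTA agarose, then used at 2 μM. Azole in DMSO was titrated stepwise (23–684 nM across the drugs), scanning 350–500 nm. Kd was taken from ΔA430-412 versus azole concentration by Levenberg-Marquardt nonlinear regression of the Hill equation.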

Candida albicans [5] = assay: Antimicrobial activity against Candida albicans YNM11 harboring cyp56delta::FRT/cyp56::FRT mutant gene by Etest method; type: functional

Row | SMILES | MIC80 (Candida albicans [2]) | Kd [4] | MIC80 (Candida albicans [5]) | also measured
1 | O=CN[C@@H](Cc1ccc(O)cc1)C(=O)O |  |  |  | Ks (Candida albicans [1]): 26 µM
2 | CC[C@H](C)C[C@H](C)CCCCCCCCC(=O)N[C@H]1C[C@@H](O)[C@@H](NCCN)NC(=O)[C@@H]2[C@@H](O)CCN2C(=O)[C@H]([C@H](O)CCN)NC(=O)[C@H]([C@H](O)[C@@H](O)c2ccc(O)cc2)NC(=O)[C@@H]2C[C@@H](O)CN2C(=O)[C@H]([C@@H](C)O)NC1=O [CASPOFUNGIN] | 0.015 µg/mL (≈ 0.0137 µM) |  |  | MIC80 (Candida albicans [3]): 0.03 µg/mL (≈ 0.0274 µM)
3 | C[C@@H](c1ncncc1F)[C@](O)(Cn1cncn1)c1ccc(F)cc1F [VORICONAZOLE] | 0.007 µg/mL (≈ 0.02 µM) | 510 nM | 0.007 µg/mL (≈ 0.02 µM) | 
4 | C[C@@H]1[C@H](O)[C@@H](C)/C=C/C=C/C=C/C=C/C=C/C=C/C=C/[C@H](O[C@@H]2O[C@H](C)[C@@H](O)[C@H](N)[C@@H]2O)C[C@@H]2O[C@](O)(C[C@@H](O)C[C@@H](O)[C@H](O)CC[C@@H](O)C[C@@H](O)CC(=O)O[C@H]1C)C[C@H](O)[C@H]2C(=O)O [AMPHOTERICIN B] |  |  |  | MIC (Candida albicans [5]): 1 µg/mL (≈ 1.08 µM); MIC (Candida albicans [2]): 1 µg/mL (≈ 1.08 µM)
5 | CCC(C)n1ncn(-c2ccc(N3CCN(c4ccc(OCC5COC(Cn6cncn6)(c6ccc(Cl)cc6Cl)O5)cc4)CC3)cc2)c1=O (configuration not stated) [ITRACONAZOLE] |  | 100 nM |  | 
6 | OC(Cn1cncn1)(Cn1cncn1)c1ccc(F)cc1F [FLUCONAZOLE] | 0.06 µg/mL (≈ 0.196 µM) | 230 nM | 0.06 µg/mL (≈ 0.196 µM) | 

— ChEMBL document CHEMBL1275515, “CYP56 (Dit2p) in Candida albicans: characterization and investigation of its role in growth and antifungal drug susceptibility” (Antimicrob Agents Chemother, 2008)
